Test results: ChEMBL document CHEMBL4041482, “Synthesis, evaluation, and CoMFA study of fluoroquinophenoxazine derivatives as bacterial topoisomerase IA inhibitors” (Eur J Med Chem, 2017)
Converted amounts (≈) assume the structure as drawn.

Columns and labels:
[1] = Inhibition of recombinant Escherichia coli topoisomerase 1a expressed in Escherichia coli assessed as reduction in enzyme-mediated relaxation of supercoiled pBAD/Thio DNA preincubated with enzyme followed by substrate addition measured after 30 mins by ethidium bromide staining based agarose gel electrophoresis method
Escherichia coli [2] = assay: Antibacterial activity against Escherichia coli BAS3023 harboring imp mutant by microdilution method; assay type: functional
Method in brief: (§1)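 MICs determined by standard broth microdilution in cation-adjusted Mueller-Hinton Broth; E. coli BAS3023 carries an imp mutation conferring membrane permeability to small molecules, MG1655 K12 is wild type.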

Escherichia coli [3] = assay: Antibacterial activity against Escherichia coli K12 MG1655 by microdilution method; assay type: functional; conditions: K-12 substr. MG1655; method in brief: as §1
Bacillus spizizenii = assay: Antibacterial activity against Bacillus subtilis ATCC 6633 by microdilution method; assay type: functional
Method in brief: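 Broth microdilution per standard protocol in cation-adjusted Mueller-Hinton broth; MIC taken as lowest inhibiting concentration.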

[4] = Inhibition of recombinant Escherichia coli DNA gyrase expressed in Escherichia coli assessed as reduction in enzyme-mediated supercoiling of relaxed circular DNA preincubated with enzyme followed by substrate addition measured after 30 mins by agarose gel electrophoresis method
[5] = tested on: Mycobacterium tuberculosis; assay: Antimycobacterial activity against Mycobacterium tuberculosis H37Rv after 7 days by microplate alamar blue assay; assay type: functional; conditions: 168 h
Vero = assay: Cytotoxicity against African green monkey Vero cells assessed as reduction in cell viability after 72 hrs by MTS assay; assay type: cell-based; conditions: Chlorocebus sabaeus
[6] = Inhibition of human topoisomerase type 1B assessed as reduction in enzyme-mediated relaxation of supercoiled pBAD/Thio DNA after 30 mins by agarose gel electrophoresis method
Method in brief: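 Human topoisomerase I, 0.5 U, in manufacturer's reaction buffer; enzyme mixed with compound before 200 ng supercoiled pBAD/Thio plasmid added, 20 μL final. 37 °C for 30 minutes; stopped with SDS/bromophenol blue/glycerol buffer; agarose gel electrophoresis read-out.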

[7] = molecular target: DNA topoisomerase 2-alpha (Homo sapiens, UniProt P11388); assay: Inhibition of human topoisomerase-2alpha assessed as reduction in enzyme-mediated decatenation using kinetoplast DNA as substrate after 15 mins by ethidium bromide staining based agarose gel electrophoresis method
Chain of DNA topoisomerase 2-alpha (P11388 whole entry): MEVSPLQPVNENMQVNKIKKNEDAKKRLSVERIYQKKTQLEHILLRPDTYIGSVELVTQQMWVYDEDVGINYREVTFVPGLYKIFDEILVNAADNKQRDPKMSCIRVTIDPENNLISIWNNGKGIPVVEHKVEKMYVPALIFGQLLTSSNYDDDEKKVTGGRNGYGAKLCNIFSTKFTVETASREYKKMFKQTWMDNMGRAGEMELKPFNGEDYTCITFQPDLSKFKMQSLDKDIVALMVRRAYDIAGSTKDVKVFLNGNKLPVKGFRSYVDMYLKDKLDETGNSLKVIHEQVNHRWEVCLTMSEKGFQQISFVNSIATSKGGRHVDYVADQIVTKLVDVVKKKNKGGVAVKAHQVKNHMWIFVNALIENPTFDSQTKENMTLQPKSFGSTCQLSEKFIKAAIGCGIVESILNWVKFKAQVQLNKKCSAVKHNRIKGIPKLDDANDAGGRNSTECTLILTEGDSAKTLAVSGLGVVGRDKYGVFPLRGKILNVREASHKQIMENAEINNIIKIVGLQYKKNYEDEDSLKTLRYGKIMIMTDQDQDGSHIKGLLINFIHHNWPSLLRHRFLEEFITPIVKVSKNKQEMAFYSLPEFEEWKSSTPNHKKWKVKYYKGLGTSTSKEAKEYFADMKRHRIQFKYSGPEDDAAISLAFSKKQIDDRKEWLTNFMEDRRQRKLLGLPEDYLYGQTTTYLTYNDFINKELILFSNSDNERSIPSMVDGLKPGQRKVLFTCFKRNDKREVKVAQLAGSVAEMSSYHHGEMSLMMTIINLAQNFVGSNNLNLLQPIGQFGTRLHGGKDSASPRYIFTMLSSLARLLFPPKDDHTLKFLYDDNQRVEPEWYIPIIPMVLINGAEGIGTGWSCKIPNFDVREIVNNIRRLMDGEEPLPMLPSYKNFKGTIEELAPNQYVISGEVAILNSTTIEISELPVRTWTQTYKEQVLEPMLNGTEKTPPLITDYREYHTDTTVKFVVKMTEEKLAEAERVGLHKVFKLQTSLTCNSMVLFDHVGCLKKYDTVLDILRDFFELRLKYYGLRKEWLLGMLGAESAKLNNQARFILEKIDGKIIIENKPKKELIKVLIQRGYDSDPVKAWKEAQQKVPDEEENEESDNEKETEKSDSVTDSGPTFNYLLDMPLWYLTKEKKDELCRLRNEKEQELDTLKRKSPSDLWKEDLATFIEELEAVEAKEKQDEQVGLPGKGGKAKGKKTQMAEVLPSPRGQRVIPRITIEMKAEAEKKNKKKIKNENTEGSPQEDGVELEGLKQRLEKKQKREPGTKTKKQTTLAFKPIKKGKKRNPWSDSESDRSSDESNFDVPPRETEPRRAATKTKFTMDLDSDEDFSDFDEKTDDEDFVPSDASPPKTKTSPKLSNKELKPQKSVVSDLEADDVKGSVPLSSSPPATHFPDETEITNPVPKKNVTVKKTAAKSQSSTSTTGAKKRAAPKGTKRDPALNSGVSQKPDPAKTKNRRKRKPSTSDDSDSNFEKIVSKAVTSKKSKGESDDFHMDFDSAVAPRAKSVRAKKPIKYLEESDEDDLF

[8] = Selectivity index, ratio of IC50 for African green monkey Vero cells to MIC for Mycobacterium tuberculosis H37Rv; assay type: toxicity
Method in brief: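 SI computed as cytotoxic IC50 against Vero cells divided by MIC against M. tuberculosis; Mtb MIC from modified microplate Alamar blue assay.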

[9] = Inhibition of recombinant Escherichia coli topoisomerase 1a expressed in Escherichia coli assessed as reduction in enzyme-mediated relaxation of supercoiled pBAD/Thio DNA preincubated with enzyme followed by substrate addition measured after 30 mins by high-throughput screening assay
[10] = Solubility in DMSO-d6 solvent by 1H NMR method; assay type: physicochemical
[11] = Stability of the compound in DMSO-d6 solvent after several weeks by 1H NMR method; assay type: physicochemical
[12] = Stability of the compound in DMSO-d6 solvent after several weeks by HPLC method; assay type: physicochemical

| SMILES | IC50 [1] [µM] | pIC50 [1] | MIC (Escherichia coli [2]) [µM] | MIC (Escherichia coli [3]) [µM] | MIC (Bacillus spizizenii) [µM] | IC50 [4] [µM] | MIC [5] [µM] | IC50 (Vero) [µM] | IC50 [6] [µM] | IC50 [7] [µM] | Selectivity Index [8] | IC50 [9] [µM] | solubility [10] | Stability [11] | Stability [12] |
| --- | --- | --- | --- | --- | --- | --- | --- | --- | --- | --- | --- | --- | --- | --- | --- |
| Nc1ccc2c(c1)Oc1c(NCCc3ccccc3)c(F)cc3c(=O)c(C(=O)O)cn-2c13 | 3.9 | 5.41 | 50 (≈ 21.6 µg/mL) | > 200 | 25 to 50 (≈ 10.8 to 21.6 µg/mL) |  |  |  |  |  |  |  |  |  |  |
| Nc1ccc2c(c1)Oc1c(N3CCOCC3)c(F)cc3c(=O)c(C(=O)O)cn-2c13 | 0.97 | 6.01 | 0.19 to 0.39 (≈ 0.0755 to 0.155 µg/mL) | > 200 | 0.19 (≈ 0.0755 µg/mL) | 7.8 | 3.5 (≈ 1.39 µg/mL) | 24.7 |  |  |  |  |  |  |  |
| CN1CCN(c2c(F)cc3c(=O)c(C(=O)O)cn4c3c2Oc2cc([N+](=O)[O-])ccc2-4)CC1 | 1.95 | 5.71 | 1.56 (≈ 0.687 µg/mL) | 100 (≈ 44 µg/mL) | 0.78 (≈ 0.344 µg/mL) | 62.5 to 125 | 19 (≈ 8.37 µg/mL) | 95 | 31.2 |  |  |  |  |  |  |
| N[C@H]1CCN(c2c(F)cc3c(=O)c(C(=O)O)cn4c3c2Oc2cc([N+](=O)[O-])ccc2-4)C1 | 0.48 | 6.32 | 1.56 (≈ 0.665 µg/mL) | > 200 | 0.78 (≈ 0.333 µg/mL) | 3.9 | > 50 | > 50 | 7.8 | 1.95 to 3.9 |  |  |  |  |  |
| Nc1ccc2c(c1)Oc1c(N3CC[C@@H](N)C3)c(F)cc3c(=O)c(C(=O)O)cn-2c13 | 0.48 to 0.97 | 6.14 | 6.25 (≈ 2.48 µg/mL) |  | 12.5 (≈ 4.95 µg/mL) |  | > 63.1 | > 63.1 |  |  |  |  |  |  |  |
| CC(C)(C)OC(=O)N[C@H]1CCN(c2c(F)cc3c(=O)c(C(=O)O)cn4c3c2Oc2cc(N)ccc2-4)C1 | 3.9 | 5.41 |  | > 200 | 12.5 (≈ 6.21 µg/mL) |  |  |  |  |  |  |  |  |  |  |
| CCOC(=O)c1cn2c3c(c(F)c(F)cc3c1=O)Oc1cc([N+](=O)[O-])ccc1-2 | 15.6 | 4.81 | 50 (≈ 19.4 µg/mL) | > 200 | 25 (≈ 9.71 µg/mL) |  |  |  |  |  |  |  |  |  |  |
| CCCCCCNc1c(F)cc2c(=O)c(C(=O)O)cn3c2c1Oc1cc(N)ccc1-3 | 15.6 | 4.81 | > 200 | > 200 | > 200 |  |  |  |  |  |  |  |  |  |  |
| O=C(O)c1cn2c3c(c(F)c(F)cc3c1=O)Oc1cc([N+](=O)[O-])c(Cl)cc1-2 | 31.2 | 4.51 | 0.39 (≈ 0.154 µg/mL) | 50 (≈ 19.7 µg/mL) | 3.12 (≈ 1.23 µg/mL) | 62.5 | 29 (≈ 11.4 µg/mL) | > 127 | 31.2 |  |  |  |  |  |  |
| Nc1ccc2c(c1)Oc1c(N3CCC(N4CCCCC4)CC3)c(F)cc3c(=O)c(C(=O)O)cn-2c13 | 0.48 |  | 0.39 to 0.78 (≈ 0.187 to 0.373 µg/mL) | > 200 | 1.56 (≈ 0.746 µg/mL) | 15.6 | 2.5 (≈ 1.2 µg/mL) | 24.4 | 3.9 |  |  |  |  |  |  |
| Nc1ccc2c(c1)Oc1c(NCCN3CCOCC3)c(F)cc3c(=O)c(C(=O)O)cn-2c13 |  |  | 0.78 (≈ 0.344 µg/mL) | > 200 | 1.56 (≈ 0.687 µg/mL) | 15.6 to 31.2 | 21.6 (≈ 9.51 µg/mL) | 43 | 7.8 to 15.6 |  |  |  |  |  |  |
| CC(=O)c1ccc2c(c1)Oc1c(F)c(F)cc3c(=O)c(C(=O)O)cn-2c13 | 15.6 | 4.81 | > 200 | > 200 | > 200 |  |  |  |  |  |  |  |  |  |  |
| CCOC(=O)c1cn2c3c(c(F)c(F)cc3c1=O)Oc1cc(C(F)(F)F)ccc1-2 | 125 to 250 | 3.6 | > 200 | > 200 | > 200 |  |  |  |  |  |  |  |  |  |  |
| Nc1ccc2c(c1)Oc1c(N3CCNCC3)c(F)cc3c(=O)c(C(=O)O)cn-2c13 | 0.24 | 6.62 | 0.39 (≈ 0.155 µg/mL) | > 200 |  | 7.8 to 15.6 |  | > 126 | 7.8 | 1.95 to 3.9 |  |  |  |  |  |
| Nc1ccc2c(c1)Oc1c(NC34CC5CC(CC(C5)C3)C4)c(F)cc3c(=O)c(C(=O)O)cn-2c13 | 3.9 to 7.8 | 5.23 | 3.12 (≈ 1.44 µg/mL) | > 200 | 12.5 (≈ 5.77 µg/mL) |  | 38.4 (≈ 17.7 µg/mL) | 30.7 |  |  | 0.8 |  |  |  |  |
| CC1CCN(c2c(F)cc3c(=O)c(C(=O)O)cn4c3c2Oc2cc(N)ccc2-4)CC1 | 3.9 | 5.41 | 3.12 (≈ 1.28 µg/mL) | > 200 | 0.78 (≈ 0.319 µg/mL) |  |  |  |  |  |  |  |  |  |  |
| CN1CCN(c2c(F)cc3c(=O)c(C(=O)O)cn4c3c2Oc2cc(N)ccc2-4)CC1 | 0.48 | 6.32 |  |  |  | 15.6 to 31.2 |  |  | 15.6 | 3.9 to 7.8 |  |  |  |  |  |
| O=C(O)c1cn2c3c(c(N4CCNCC4)c(F)cc3c1=O)Oc1cc([N+](=O)[O-])ccc1-2 | 3.9 | 5.41 | > 200 | > 200 | > 200 |  |  |  |  |  |  |  |  |  |  |
| N#Cc1ccc2c(c1)Oc1c(F)c(F)cc3c(=O)c(C(=O)O)cn-2c13 | 31.2 | 4.51 | 200 (≈ 68 µg/mL) | > 200 | > 200 |  |  |  |  |  |  |  |  |  |  |
| O=C(O)c1cn2c3c(c(F)c(F)cc3c1=O)Oc1cc(C(F)(F)F)ccc1-2 | 125 to 250 | 3.61 | > 200 | > 200 | 25 (≈ 9.58 µg/mL) |  |  |  |  |  |  |  |  |  |  |
| CCOC(=O)c1cn2c3c(c(N4CCN(C)CC4)c(F)cc3c1=O)Oc1cc([N+](=O)[O-])ccc1-2 | 1.95 | 5.71 | 25 (≈ 11.7 µg/mL) | > 200 | 50 (≈ 23.4 µg/mL) |  |  |  |  |  |  |  |  |  |  |
| Nc1ccc2c(c1)Oc1c(NC3CCCC3)c(F)cc3c(=O)c(C(=O)O)cn-2c13 | 3.9 | 5.41 | 25 (≈ 9.88 µg/mL) | > 200 | 12.5 (≈ 4.94 µg/mL) |  |  |  |  |  |  |  |  |  |  |
| CCOC(=O)c1cn2c3c(c(F)c(F)cc3c1=O)Oc1cc(C#N)ccc1-2 | 31.2 | 4.51 | > 200 | > 200 | 200 (≈ 73.7 µg/mL) |  |  |  |  |  |  |  |  |  |  |
| Nc1ccc2c(c1)Oc1c(F)c(F)cc3c(=O)c(C(=O)O)cn-2c13 | 1.95 | 5.71 | 0.78 to 1.56 (≈ 0.258 to 0.515 µg/mL) | > 200 |  | > 125 |  |  | 31.3 | > 500 |  | 0.8 to 2 | Insoluble | Stable | Stable |
| O=C(O)c1cn2c3c(c(F)c(F)cc3c1=O)Oc1cc([N+](=O)[O-])ccc1-2 | 15.6 | 4.81 | 0.78 (≈ 0.281 µg/mL) | 200 (≈ 72 µg/mL) | 12.5 (≈ 4.5 µg/mL) |  |  |  |  |  |  |  |  |  |  |
| Nc1ccc2c(c1)Oc1c(N3CC[C@H](N)C3)c(F)cc3c(=O)c(C(=O)O)cn-2c13 | 0.48 to 0.97 | 6.14 | 1.56 (≈ 0.618 µg/mL) | > 200 | 6.25 (≈ 2.48 µg/mL) |  |  | > 63.1 |  |  |  |  |  |  |  |
| CC(=O)Nc1ccc2c(c1)Oc1c(F)c(F)cc3c(=O)c(C(=O)O)cn-2c13 | 7.8 | 5.11 | > 200 | > 200 | > 200 |  |  |  |  |  |  |  |  |  |  |
| Nc1ccc2c(c1)Oc1c(NC3CCCCC3)c(F)cc3c(=O)c(C(=O)O)cn-2c13 | 3.9 | 5.41 | 25 (≈ 10.2 µg/mL) | > 200 | 12.5 (≈ 5.12 µg/mL) |  |  |  |  |  |  |  |  |  |  |
